Only some compounds are listed: those with a hit (about 1.9% of all), similar ones and a draw of the others.
Runt-SMMHC FRET: Runt domain-CBFb-SMMHC interaction inhibition; Q01196+Q13951; Cerulean-Runt/Venus-CBFb-SMMHC FRET ratio 530/480, 1 h; inhibition, % at 20 µM; actives 0.74% (n = 220,000); AID 1434;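 active means mean inhibition across duplicate retests at 20 µM reaching about 50%, limit read from the data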;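 further: inhibitors lower the FRET ratio by blocking Runt binding to CBFb-SMMHC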
Target sequence (Q01196 whole entry, looked up, the tested form may be a part): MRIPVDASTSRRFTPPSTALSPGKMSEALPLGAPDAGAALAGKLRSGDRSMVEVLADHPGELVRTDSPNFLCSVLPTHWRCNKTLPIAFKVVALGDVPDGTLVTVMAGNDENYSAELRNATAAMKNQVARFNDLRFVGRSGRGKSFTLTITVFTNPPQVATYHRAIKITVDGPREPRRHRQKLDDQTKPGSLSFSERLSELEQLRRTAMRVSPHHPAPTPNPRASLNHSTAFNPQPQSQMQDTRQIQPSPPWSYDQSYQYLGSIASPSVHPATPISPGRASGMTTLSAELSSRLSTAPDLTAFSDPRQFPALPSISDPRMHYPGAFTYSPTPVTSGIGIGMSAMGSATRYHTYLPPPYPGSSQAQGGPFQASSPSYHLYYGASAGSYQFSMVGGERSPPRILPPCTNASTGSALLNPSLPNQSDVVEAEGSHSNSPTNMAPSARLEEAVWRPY
Target sequence (Q13951 whole entry, looked up, the tested form may be a part): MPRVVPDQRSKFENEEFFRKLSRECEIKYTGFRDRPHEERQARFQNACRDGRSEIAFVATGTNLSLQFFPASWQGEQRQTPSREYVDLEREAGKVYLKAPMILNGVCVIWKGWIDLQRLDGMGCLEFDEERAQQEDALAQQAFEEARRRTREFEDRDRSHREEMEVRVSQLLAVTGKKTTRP
CaV13 FRET inh: Primary screen for inhibitors of IQ motif and Ca2+-dependent inactivation inhibitor domain binding in CACNA1D, Förster resonance energy transfer in living cells, …. HEK cells, CFP/YFP FRET ICDI-IQ, plate reader, 10 min; percent FRET-ratio fall versus neutral wells. inhibition, % at 12.3 µM. actives 0.098% (n = 340,000);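 active means mean replicate inhibition of at least 30% and at least 1% of replicates passing that level; inconclusive means only one of the two criteria is met; inactive means neither criterion is met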
LANA-H2B inh: blocks KSHV LANA binding to histone H2A/H2B | Q9QR71 | cell-free LANA-H2A/H2B peptide, fluorescence polarization | inhibition, % (no concentration beside the values) | actives 0.6% (n = 320,000) | AID 2629; in the data active means inhibition mostly above about 10%, no sharp cut-off; inactive means mostly below about 6.7%
RanGTP-Impb inh: disruptors of Ran-importin-beta complex formation – biochemical, FRET, CFP-Ran, YFP-importin-beta, homogeneous, primary screen. cell-free CFP-Ran/YFP-importin-beta FRET ratio. inhibition, % (no concentration beside the values). actives 1.1% (n = 300,000). AID 2216;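 active means more than half of the replicate wells show a fall in the fluorescence ratio signal beyond about 16%, limit read from the data, passing the limit was not always enough; inconclusive means exactly half of the replicate wells pass the set limit; inactive means fewer than half of replicates pass the limit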
HDAC3 inh: inhibitors of human histone deacetylase 3. recombinant HDAC3, fluorogenic peptide/trypsin coupled, fluorescence. inhibition, % at 8.3 µM. actives 0.15% (n = 320,000). AID 2718; in the data active means inhibition above about 26%, passing the limit was not always enough; inconclusive means no clear call, values can overlap the other calls
Runt-CBFb FRET: Runt domain-CBFb interaction inhibition. Q01196+Q13951. Cerulean-Runt/Venus-CBFb FRET ratio 530/480, 1 h. inhibition, % at 20 µM. actives 0.46% (n = 220,000). AID 1496;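 active means inhibition over about 50% at 20 µM in the single-dose screen, limit read from the data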
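test system = Cerulean-tagged RUNX1 Runt domain (FRET donor) fusion protein | reagent = Venus-CBFb binding partner, 100 nM | incubation = protein complex preformed 1 h, compound exposure 1 h, room temperature, dark | detection = FRET fluorescence | read-out basis = loss of energy transfer signal | controls = 5 µM unlabeled CBFb as full-inhibition high control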
A number is an active result; . = inactive; ? = inconclusive; / = not tested or not shown; + = active, no number.

SMILES	Runt-SMMHC FRET	CaV13 FRET inh	LANA-H2B inh	RanGTP-Impb inh	HDAC3 inh	Runt-CBFb FRET
CC(=O)Nc1ccc(SCC(=O)NCC2(N3CCCCC3)CCCCC2)cc1	/	.	.	/	.	/
CC(NC(=O)OC(C)(C)C)C(=O)Oc1cc2oc(=O)cc(-c3ccccc3)c2cc1Cl (stereo not given)	79	/	.	.	.	.
COC(=O)c1nn(-c2ccc(-c3ccccc3)cc2)cc1O	.	.	.	.	.	.
COc1ccccc1CNc1ccc2c(c1)CCC2	/	.	.	.	.	/
CC(O)(c1cccc(F)c1)c1nc(-c2ccncc2)cs1 (stereo not given)	/	.	/	/	/	/
COC(=O)c1cc(S(=O)(=O)Nc2cccc(-c3ccno3)c2)c[nH]1	/	.	/	/	/	/
Cc1cc(Oc2ccc(C)c(Cl)c2)nc(SCC(=O)c2ccccc2)n1	.	.	16	.	.	.
CCCSc1ccc(-c2nn(-c3ccccc3)cc2/C=C(/C#N)C(=O)NCCCOC)cc1	.	.	.	.	.	.
CCOC(=O)N1CCN(Cc2cc(Cl)c3cccnc3c2O)CC1	.	.	.	44	.	.
COc1ccccc1C(=O)NC(=S)NNC(=O)c1sc2ccccc2c1Cl	.	.	.	49.1	.	.
CCCCC1=CC2=CC(=O)C(C)(OC(=O)c3ccco3)C(=O)C2=CO1 (stereo not given)	/	/	.	.	.	/
COc1ccc2cc(CCC(C)=O)ccc2c1	.	.	13	.	.	.
Cn1c(C(=O)N2CCOCC2)cc2c(=O)n3ccccc3nc21	/	.	.	.	.	/
CCOc1ccc(Cl)cc1-c1cc(C(=O)NCCOC)[nH]n1	/	.	/	/	/	/
Cc1nc2c([nH]1)C1(CCN(Cc3ccccc3)CC1)C(C#N)=C(N)O2	90	/	.	/	.	.
COc1ccc(C(=O)n2nnc3ccccc32)cc1Br	.	/	.	?	96	.
COc1ccc2c(c1OC)C(=O)N(c1ccc(C)cc1)C2=O	.	.	16	.	.	.
COc1ccc(S(=O)(=O)N(C)C[C@H]2Oc3c(NC(=O)Nc4ccc(C(F)(F)F)cc4)cccc3C(=O)N([C@H](C)CO)C[C@@H]2C)cc1	/	/	.	/	32.3	/
CCn1c(SCC(=O)Nc2cc(Cl)ccc2OC)nnc1C1CC1	/	.	.	.	.	/
CC1=C(C(=O)Nc2cc(C)ccn2)C(c2ccc(C)cc2)C2=C(CCCC2=O)N1 (stereo not given)	50.8	/	.	.	.	.
CC(NC(=O)c1cccc(S(=O)(=O)N2CCc3ccccc32)c1)c1ccco1 (stereo not given)	/	.	135	/	.	/
CCOc1ccc(/C=C(\C(=O)O)c2ccc(S(=O)(=O)N3CCOCC3)s2)cc1OC	69.3	.	.	103.6	.	.
COc1ccccc1/C=C/C(=O)OCC(=O)c1cc(C)n(C)c1C	/	.	+	/	.	/
Cn1c(C(=O)O)cc2c(=O)n3ccccc3nc21	78	.	.	.	.	.
N#C[C@@H]1[C@@H]2C(=O)N(c3ccc4c(c3)OCCO4)C(=O)[C@@H]2C2c3ccccc3C=CN21 (stereo not given in full)	.	/	.	19.4	.	.
SMILES	Runt-SMMHC FRET	CaV13 FRET inh	LANA-H2B inh	RanGTP-Impb inh	HDAC3 inh	Runt-CBFb FRET
CCCn1nc(NC(=O)c2cccs2)c2cc3ccccc3nc21	50.2	.	.	60.8	.	/
COc1ccc(N=Cc2sc(O)c3ccccc23)cc1	.	.	.	.	.	.
Cn1c(CC(=O)NNC(=O)c2ccc(F)cc2F)nc2ccccc21	/	.	.	/	.	/
CN(C(=O)CSc1nc2ccccc2c(=O)n1C)C1CCS(=O)(=O)C1 (stereo not given)	/	.	20	/	.	/
COc1ccc(OS(=O)(=O)Cc2ccccc2)cc1	/	.	.	.	.	/
CCCn1nc(NC(=O)c2cccs2)c2cc3cc(OC)ccc3nc21	62.6	/	.	106.3	.	63.2
COc1ccc(CNC(=O)CSc2nc3nc(C)cc(C)n3n2)cc1	.	.	.	.	.	.
CCC(=O)c1ccc(OCC(=O)NNC(=O)c2cc(C)oc2C)cc1	/	.	/	/	/	/
Cc1ccc(-c2ccc(C3C(C#N)=C(N)Oc4n[nH]c(C)c43)o2)cc1 (stereo not given)	.	.	.	39.3	.	.
CC(C)c1ccc[n+](-c2nc([O-])sc2C=O)c1	.	.	.	.	.	.
COc1cccc(CNC(=O)c2cccc(Br)c2)c1	.	.	.	30	.	.
CCC1=NNc2cccc3c(OC)ccc1c23	.	/	.	.	31	.
CCCCCC(=O)N(O)C1CC(=O)N(c2ccccc2)C1=O (stereo not given)	.	.	.	.	75	.
NC(=S)Nc1ncc(C(F)(F)F)cc1Cl	.	.	128	.	.	.
COc1cc(C(=S)N2CCCCC2)ccc1O	.	/	.	/	.	.
CSc1nccc(Oc2ccccc2Cl)n1	/	.	.	.	.	/
COc1ccc(C(CNC(=O)c2cccc(S(=O)(=O)N3CCOCC3)c2)N2CCCC2)cc1 (stereo not given)	/	.	10.9	/	.	/
CC(NC(=O)[C@H](C)NC(=O)C1CC(=O)N(c2ccc3c(c2)OCO3)C1)c1ccccc1 (stereo not given in full)	/	.	.	?	.	/
Cc1cccn2c(=O)c3cc(C(=O)N4CCN(C(=O)c5ccco5)CC4)n(C)c3nc12	.	/	.	.	.	.
CCOc1ccc(Cn2c(=O)oc3ccccc32)cc1	/	.	.	.	.	/
N#Cc1c(Nc2ccccc2)c(/C=N/N=C/c2ccccc2)c[nH]c1=O	.	.	.	.	.	.
Cc1sccc1C1C(C#N)=C(N)SC(N)=C1C#N	.	/	.	68	.	.
CC(=O)N1CCN(c2nc3cc4c(cc3nc2NS(=O)(=O)c2ccccc2)OCCO4)CC1	.	.	.	43.5	.	92.5
O=C(CN1C(=O)NC2(CCCC2)C1=O)Nc1ccc(F)cc1	.	.	.	.	.	.
Cc1ccc(S[C@@H](CCN2CC[C@H](O)CCC2=O)c2ccccc2)cc1	/	33	.	.	.	/
CC(=O)Nc1ccc(S(=O)(=O)Nc2nc3ccccc3nc2Nc2ccc(N)cc2)cc1	.	.	.	.	.	.
c1ccc(CNc2ccc(N3CCOCC3)cc2)cc1	/	.	17	/	.	/
CC(=O)N1CCc2c(sc(NC(=O)C3CC3)c2-c2nc3ccccc3s2)C1	.	.	.	24	.	.
CC(=O)Nc1ccc(NC(=O)CCCN2C(=O)c3ccccc3C2=O)cc1	.	.	.	.	.	.

From PubChem BioAssay
